Among the data in the array DNA melting data of Ke et al. (doi:10.1101/2024.01.08.574731) are folding enthalpy and Tm values, retold here.

Data set [1] is described as follows: folding enthalpy; higher = less favourable; fluorescence melt of hairpins on a sequencing array, two-state fit. To be noted: sodium 0.088 M. A digest of the protocol: (§1)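 Two-state fits, bootstrapped, provided melting temperature and folding enthalpy from Cy3 fluorescence normalised to pre-quench Cy3 and to control constructs. Library hairpins with annealed Cy3 and quencher oligos were imaged on a sequenced MiSeq flow cell in 50 mM Na-HEPES pH 8.0, 25 mM NaCl, at 2.5 °C intervals up to 60 °C. Four replicates were combined with inverse-variance weighting. A 9.35 °C upward shift was applied to fitted temperatures to match UV melts.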

The nature of data set [2]: melting temperature; fluorescence melt of hairpins on a sequencing array, two-state fit, raised by 9.35 °C to match UV melts. To be noted: sodium 0.088 M. A digest of the protocol: as §1

Regarding GCTTTTGGAAACAAGAGC (((.(((....))).))), the folding enthalpy in data set [1] was -20 kcal/mol. For the same sequence, the Tm in data set [2] amounted to 41 °C.

Take GCTTTTTCGAAAGAAAGC (((..(((....)))))): in data set [1], the folding enthalpy is -17.7 kcal/mol. In addition, the Tm in data set [2] was 34.4 °C.

Consider GGAAAACCGAAAGGTTCC (((..(((....)))))), for which, in data set [1], the folding enthalpy is -13.8 kcal/mol. Further, in data set [2], the Tm amounted to 35.8 °C.

As for GGAAACACGAAAGTGTCC (((..(((....)))))), the folding enthalpy in data set [1] is -12.6 kcal/mol. The Tm in data set [2] amounted to 36.5 °C.

On to GGAAACCGAAAGGTGTCC (((.(((....))).))), for which, in data set [1], the folding enthalpy was -31.1 kcal/mol. Moreover, the Tm in data set [2] was found to be 52.4 °C.

With GGAAACGCGAAAGCGTCC (((..(((....)))))), the folding enthalpy in data set [1] is -9.21 kcal/mol. Further, in data set [2], the Tm worked out at 39.1 °C.

GGAAAGCCGAAAGGCTCC (((..(((....)))))): in data set [1], the folding enthalpy is -11.2 kcal/mol. Also, the Tm in data set [2] was 42.2 °C.

Consider GGAAAGGCGAAAGCCTCC (((..(((....)))))), for which the folding enthalpy in data set [1] is -10.6 kcal/mol. The Tm in data set [2] was 41.3 °C.

Take GGAACAGGAAACTGTTCC (((((((....))))))): the folding enthalpy in data set [1] was -35.9 kcal/mol. Besides, in data set [2], the Tm came to 60.6 °C.

Take GGAACCGAAAGGTATCC ((((((....))).))): the folding enthalpy in data set [1] was -18.2 kcal/mol. Further, the Tm in data set [2] turned out to be 40.8 °C.

In the case of GGAACCGAAAGGTCTCC ((((((....))).))), the folding enthalpy in data set [1] is -22.1 kcal/mol. The Tm in data set [2] was 44.7 °C.

Consider GGAACCGAAAGGTTTCC ((((((....))).))), for which the folding enthalpy in data set [1] was -18.5 kcal/mol. In addition, the Tm in data set [2] came to 53.8 °C.

For GGAACCGGAAACGGTCCC ((.((((....)))).)), the folding enthalpy in data set [1] is -19.7 kcal/mol. Moreover, the Tm in data set [2] was 52.9 °C.

As for GGAACGGAAACGTTCC ((((((....)))))), the folding enthalpy in data set [1] is -40.4 kcal/mol. The Tm in data set [2] worked out at 64.2 °C.

On to GGAACTCCGAAAGGATCC (((..(((....)))))), for which the folding enthalpy in data set [1] was -7.77 kcal/mol. Besides, the Tm in data set [2] is 27 °C.

For the sequence GGAAGACGAAAGTCCTCC (((.(((....))).))), in data set [1], the folding enthalpy is -21.4 kcal/mol. In data set [2], the Tm turned out to be 43 °C.

On to GGAAGAGGAAACTCTTCC (((((((....))))))), for which the folding enthalpy in data set [1] was -42.1 kcal/mol. In data set [2], the Tm came to 58.2 °C.

GGAAGATCGAAAGATTCC (((..(((....)))))): in data set [1], the folding enthalpy was -13.4 kcal/mol. In data set [2], the Tm turned out to be 29.8 °C.

Regarding GGAAGCCGAAAGGCTCC (((.(((....)))))), the folding enthalpy in data set [1] is -15.7 kcal/mol. Also, the Tm in data set [2] worked out at 56 °C.

GGAAGCGAAAGCTTTCC ((((((....))).))): the folding enthalpy in data set [1] was -30.2 kcal/mol. Also, in data set [2], the Tm worked out at 50.1 °C.

Turning to GGAAGCGAAAGCTTTTCC ((((((....)))..))), the folding enthalpy in data set [1] was -12.2 kcal/mol. For the same sequence, in data set [2], the Tm was found to be 33.4 °C.

As to GGAAGCGGAAACGCTTTC (.(((((....))))).), the folding enthalpy in data set [1] was -21.2 kcal/mol. The Tm in data set [2] is 53.7 °C.

On to GGAAGCGGAAACGTTTCC ((((.((....)).)))), for which the folding enthalpy in data set [1] was -39.7 kcal/mol. For the same sequence, in data set [2], the Tm came to 49.8 °C.

As to GGAAGGGAAACCTTCC ((((((....)))))), in data set [1], the folding enthalpy was -38 kcal/mol. Further, the Tm in data set [2] is 55.2 °C.

On to GGAAGTCGAAAGACCTCC (((.(((....))).))), for which the folding enthalpy in data set [1] is -27.1 kcal/mol. Also, the Tm in data set [2] worked out at 43.3 °C.

Regarding GGAAGTCGAAAGACTCC (((.(((....)))))), the folding enthalpy in data set [1] is -17.9 kcal/mol. Also, in data set [2], the Tm turned out to be 53 °C.

Turning to GGAAGTGGAAACACTCCC ((.((((....)))).)), the folding enthalpy in data set [1] is -23 kcal/mol. Also, the Tm in data set [2] was 42.7 °C.

Take GGAAGTGGAAACGTTTCC ((((..(....)..)))): the folding enthalpy in data set [1] is -13.3 kcal/mol. Further, the Tm in data set [2] came to 37.6 °C.

On to GGAATACGAAAGTAGTCC (((.(((....))).))), for which the folding enthalpy in data set [1] is -33.9 kcal/mol. Also, the Tm in data set [2] came to 51.8 °C.

As to GGAATAGGAAACCATTCC (((((.(....).))))), the folding enthalpy in data set [1] is -25.7 kcal/mol. Moreover, the Tm in data set [2] came to 34.3 °C.
